Experimental data from different studies.
Compare with care: the assays were run in different laboratories.
Target: Receptor-interacting serine/threonine-protein kinase 1 (RIPK1, Homo sapiens, UniProt Q13546)
One construct used (Q13546 1-671): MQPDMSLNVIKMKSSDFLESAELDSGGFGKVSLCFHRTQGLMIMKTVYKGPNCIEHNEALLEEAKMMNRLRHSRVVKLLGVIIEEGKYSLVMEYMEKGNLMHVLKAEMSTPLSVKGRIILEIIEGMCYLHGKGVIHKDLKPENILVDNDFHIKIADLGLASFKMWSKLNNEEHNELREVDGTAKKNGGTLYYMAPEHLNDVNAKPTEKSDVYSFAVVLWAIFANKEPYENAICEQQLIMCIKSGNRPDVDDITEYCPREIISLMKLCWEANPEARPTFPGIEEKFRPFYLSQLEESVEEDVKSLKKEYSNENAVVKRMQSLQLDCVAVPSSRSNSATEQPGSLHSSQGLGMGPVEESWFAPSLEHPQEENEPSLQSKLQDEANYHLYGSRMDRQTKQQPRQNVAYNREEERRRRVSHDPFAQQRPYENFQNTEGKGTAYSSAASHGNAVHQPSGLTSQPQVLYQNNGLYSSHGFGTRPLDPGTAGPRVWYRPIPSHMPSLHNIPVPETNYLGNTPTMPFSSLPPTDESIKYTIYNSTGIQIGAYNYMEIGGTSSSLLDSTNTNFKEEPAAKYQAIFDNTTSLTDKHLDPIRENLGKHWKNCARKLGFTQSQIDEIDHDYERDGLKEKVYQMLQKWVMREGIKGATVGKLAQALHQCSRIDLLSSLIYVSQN

Structure (SMILES) | observed | method | tested at | remaining binding [%]
CCc1ccccc1C(=O)Nc1n[nH]c2c(C)c(F)c(C3C(C#N)=C(C)N(C)C(C)=C3C#N)cc12 | cell-free assay | competition with immobilised ligand | 1 µM | 100
CN(C)c1nccc(-c2cnn3ncccc23)n1 | binding | – | 1 µM | 98
COc1ncc2cc3ccccc3nc2c1C#N | cell-free assay | competition with immobilised ligand | 5 µM | 100
COc1cc(-c2cn(C3CCc4c(F)cccc4N(CC(F)(F)F)C3=O)nn2)ccc1-n1cnc(C)c1 (stereo not shown) | cell-free assay | competition with immobilised ligand | 1 µM | 100
Nc1ncc2c(n1)-c1c([nH]c3ccc(C#CC4CC4)cc13)CCCC2 | binding | competition with immobilised ligand | 1 µM | 100
COc1cnc(Nc2cccc(S(N)(=O)=O)c2)nc1N1CCN(c2ccccc2)CC1 | binding | competition with immobilised ligand | 1 µM | 100
O=C(NCC1CCOCC1)c1n[nH]cc1NC(=O)c1c(F)cccc1F | binding | competition with immobilised ligand | 1 µM | 94
FC(F)(F)Oc1cccc(-c2cnc3ccc(-c4ccncc4)nn23)c1 | binding | competition with immobilised ligand | 5 µM | 81
Cc1c(C(=O)O)cc(-c2ccc(C3CCNCC3)cc2)c2ccc(-c3ccc(C(F)(F)F)cc3)cc12 | binding | competition with immobilised ligand | 1 µM | 100
CCN1CCN(Cc2ccc(C(=O)Nc3ccc(C)c(Oc4ccc5c(c4)CC(=O)N5)c3)cc2C(F)(F)F)CC1 | binding | competition with immobilised ligand | 1 µM | 86
O=C(NCCCN1CCOCC1)c1ccc(Nc2ncc(Cl)c(-c3ccc(Cl)s3)n2)cc1 | binding | competition with immobilised ligand | 1 µM | 45
CN(c1nccc(-c2cnn3ncccc23)n1)C1CC1 | binding | – | 1 µM | 100
O=C(c1ccc(Nc2nccc(-c3cc4ccccc4s3)n2)cc1)N1CCC(N2CCCC2)CC1 | binding | competition with immobilised ligand | 1 µM | 23
Cc1cnn2ncc(-c3ccnc(N(C)C)n3)c2c1 | binding | – | 1 µM | 100
CN(C)c1ncnc(-c2ccc3nc(Nc4cc(CN5CCN(C(=O)CC(F)(F)F)CC5)ccn4)[nH]c3c2)c1Cl | cell-free assay | competition with immobilised ligand | 1 µM | 93
c1cncc(-c2cccc(Nc3nccc(NC4CCCCC4)n3)c2)c1 | binding | competition with immobilised ligand | 10 µM | 98
N[C@@H]1CCN(c2nccc(-c3cnn4ncccc34)n2)C1 | binding | – | 1 µM | 100
O=C(c1ccc(Nc2ncc(Cl)c(-c3ccc(Cl)s3)n2)cc1)N1CCC(N2CCCC2)CC1 | binding | competition with immobilised ligand | 1 µM | 0.5
O=C(Nc1ccc(Oc2ccc(F)cc2)cc1)N1CCc2ncccc2[C@H]1c1ccc(F)cc1 | cell-free assay | competition with immobilised ligand | 1 µM | 100
